Reference: ChEMBL document CHEMBL3351748, “Synthesis and anticonvulsant activity of novel purine derivatives” (Eur J Med Chem, 2014)
Active and inactive are the calls of the source. No cut-off for these calls is given here.

Assays:
Mus musculus [1] = assay: Protective index, ratio of intraperitoneal neurotoxic TD50 against Kunming mouse by rotarod test to intraperitoneal anticonvulsant ED50 in Kunming mouse by MES test
Method in brief: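 Protective index is TD50/ED50. Both come from i.p. dosing in KunMing mice: ED50 from protection of hind-leg tonic extension in the 0.5 h MES test, TD50 from failure to stay 1 min on the 10 rpm rotarod.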

Mus musculus [2] = assay: Anticonvulsant activity in Kunming mouse assessed as protection against MES-induced seizures at 30 mg/kg, ip after 0.5 hrs by MES test; format: functional, organism-based; parameters: dose 30 mg/kg
Method in brief: (§1)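 KunMing mice (18-22 g), compounds in DMSO given i.p. at 30 and 100 mg/kg, 3 animals per dose. Examined 0.5 h after dosing; current applied 0.2 s through corneal electrodes. Protection scored as abolition of hind-leg tonic maximal extension; reported as animals protected/animals tested.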

Mus musculus [3] = assay: Anticonvulsant activity in ip dosed Kunming mouse assessed as protection against MES-induced seizures after 0.5 hrs by MES test; format: functional
Method in brief: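 KunMing mice (18-22 g) dosed i.p., compounds dissolved in DMSO; corneal-electrode shock (0.2 s) 30 min after administration. Endpoint is abolition of hind-leg tonic extension. ED50 is the dose protecting 50% of animals, given with 95% confidence intervals.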

[4] = Toxicity in ip dosed Kunming mouse assessed as inability of animal to maintain equilibrium on rod for at least 1 min in each trial by rotarod test; format: organism-based; conditions: in vivo
Method in brief: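 Mice pre-trained on a rotarod (3.2 cm diameter, 10 rpm), then dosed i.p. Neurotoxicity scored as failure to keep balance on the rod for at least 1 min in each trial. TD50 is the dose giving minimal neurotoxicity in 50% of animals.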

Mus musculus [5] = assay: Anticonvulsant activity in Kunming mouse assessed as protection against MES-induced seizures at 100 mg/kg, ip after 0.5 hrs by MES test; format: functional, organism-based; parameters: dose 100 mg/kg; method in brief: as §1
Mus musculus [6] = assay: Anticonvulsant activity in orally dosed Kunming mouse assessed as time of peak effect for protection against MES-induced seizures […] by MES test; format: functional
Mus musculus [7] = assay: Anticonvulsant activity in Kunming mouse assessed as protection against sc-PTZ-induced clonic seizures 50 mg/kg, sc administered 30 mins before PTZ injection; format: functional; conditions: route subcutaneous
Method in brief: (§2)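 Mice, 10 per group, dosed at 50 mg/kg. PTZ 85 mg/kg in saline given s.c. 30 min later. Animals housed individually and watched for 0.5 h. Clonic seizures, tonic seizures (usually maximal hind-leg extension) and deaths counted as percent inhibition.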

Mus musculus [8] = assay: Anticonvulsant activity in Kunming mouse assessed as protection against sc-PTZ-induced tonic seizures 50 mg/kg, sc administered 30 mins before PTZ injection; format: functional; conditions: route subcutaneous; method in brief: as §2
Mus musculus [9] = assay: Anticonvulsant activity in Kunming mouse assessed as protection against sc-PTZ-induced mortality 50 mg/kg, sc administered 30 mins before PTZ injection; format: functional; conditions: route subcutaneous
Method in brief: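 KunMing mice (18–22 g), 10 per group, given test agent dissolved in DMSO. Thirty minutes later, PTZ 85 mg/kg in saline was injected s.c. Animals were held in individual cages and watched for 0.5 h. Clonic seizures, tonic seizures and deaths were counted, and mortality was expressed as % inhibition.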

Mus musculus [10] = assay: Anticonvulsant activity in orally dosed Kunming mouse assessed as protection against MES-induced seizures after 1.5 hrs by MES test; conditions: po
Mus musculus [11] = species on record: Mus musculus; assay: Protective index, ratio of oral neurotoxic TD50 against Kunming mouse by rotarod test to oral anticonvulsant ED50 in Kunming mouse by MES test
[12] = Toxicity in orally dosed Kunming mouse assessed as inability of animal to maintain equilibrium on rod for at least 1 min in each trial by rotarod test; format: organism-based; conditions: in vivo, po
Method in brief: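 Rotarod test (3.2 cm rod, 10 rpm) in trained mice after oral dosing in 0.5% methylcellulose, tested at the 1.5 h time of peak effect. Toxicity is failure to stay on the rod for at least 1 min per trial. TD50 is the median dose for minimal neurotoxicity.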

Structure (SMILES) | Ratio TD50/ED50 (Mus musculus [1]) | Activity (Mus musculus [2]) | ED50 (Mus musculus [3]) [mg/kg] | TD50 at 1 min [4] [mg/kg] | Activity (Mus musculus [5]) | other results
c1ccc(Cn2cnc3c(-n4cncn4)ncnc32)cc1 | 4.7 | inactive | 66.6 | 315 | Active | 
CCCCCCCCCCn1cnc2c(-n3cncn3)ncnc21 | >25.6 | Active | 23.4 | > 700 | Active | Time (Mus musculus [6]): 1.5 h; inhibition in vivo at 50 mg/kg (Mus musculus [7]): 20%; inhibition in vivo at 50 mg/kg (Mus musculus [8]): 90%; inhibition in vivo at 50 mg/kg (Mus musculus [9]): 70%; ED50 (Mus musculus [10]): 39.4 mg/kg; Ratio TD50/ED50 (Mus musculus [11]): >38.1; TD50 at 1 min [12]: > 1500 mg/kg
Clc1ccccc1Cn1cnc2c(-n3cncn3)ncnc21 |  | inactive |  |  |  | 
Clc1ccc(Cn2cnc3c(-n4cncn4)ncnc32)cc1 |  | inactive |  |  | inactive | 
Cc1ccc(Cn2cnc3c2ncn2cnnc32)cc1 |  | inactive |  |  | inactive | 
CCCCCn1cnc2c(-n3cncn3)ncnc21 |  | inactive |  |  |  | 
Cc1ccc(Cn2cnc3c(-n4cncn4)ncnc32)cc1 |  | inactive |  |  | inactive | 
Fc1ccccc1Cn1cnc2c(-n3cncn3)ncnc21 | 15 | Active | 29.9 | 449 | Active | 
CCCCCn1cnc2c1ncn1cnnc21 |  | inactive |  |  | Active | 
Fc1ccccc1Cn1cnc2c(-n3ccnc3)ncnc21 | 1.8 | inactive | 61.4 | 115 | Active | 
COc1ccc(Cn2cnc3c2ncn2cnnc32)cc1 |  | inactive |  |  | inactive | 
Fc1ccc(Cn2cnc3c2ncn2cnnc32)cc1 |  | inactive |  |  | inactive | 
COc1ccc(Cn2cnc3c(-n4cncn4)ncnc32)cc1 |  | inactive |  |  | inactive | 
Fc1cccc(Cn2cnc3c(-n4cncn4)ncnc32)c1 | 8.3 | inactive | 45.9 | 384 | Active | 
Fc1cccc(Cn2cnc3c2ncn2cnnc32)c1 |  | inactive |  |  | inactive | 
CCCCCCCCCCCCn1cnc2c(-n3cncn3)ncnc21 |  | inactive |  |  |  | 
CCCCCCCn1cnc2c1ncn1cnnc21 |  | inactive |  |  | Active | 
CCCCCCCCCCn1cnc2c(-n3ccnc3)ncnc21 |  | inactive |  |  | Active | 
CCCCCCCCCCn1cnc2c(-n3cccn3)ncnc21 | 3.6 | inactive | 66.5 | 241 | Active | 
CCCCCCCCCCCCCCn1cnc2c(-n3cncn3)ncnc21 |  | inactive |  |  | inactive | 

Structure (SMILES) | Ratio TD50/ED50 (Mus musculus [1]) | Activity (Mus musculus [2]) | ED50 (Mus musculus [3]) [mg/kg] | TD50 at 1 min [4] [mg/kg] | Activity (Mus musculus [5]) | other results
Clc1ccc(Cn2cnc3c2ncn2cnnc32)cc1 |  | inactive |  |  | inactive | 
Fc1ccccc1Cn1cnc2c(-n3cccn3)ncnc21 |  | inactive |  |  | Active | 
CCCCCCn1cnc2c(-n3cncn3)ncnc21 | 4.8 | inactive | 43.9 | 210 | Active | 
Fc1ccccc1Cn1cnc2c1ncn1cnnc21 |  | inactive |  |  | Active | 
c1ccc(Cn2cnc3c2ncn2cnnc32)cc1 |  | inactive |  |  | Active | 
Fc1ccccc1Cn1cnc2c(Sc3ncn[nH]3)ncnc21 |  | inactive |  |  | inactive | 
CCCCCCCn1cnc2c(-n3cncn3)ncnc21 | 3.3 | Active | 31.5 | 105 | Active | 
CCCCn1cnc2c1ncn1cnnc21 |  | inactive |  |  | inactive | 
Clc1ccccc1Cn1cnc2c1ncn1cnnc21 | 6.1 | inactive | 51.9 | 315 | Active | 
NC(=O)N1c2ccccc2C=Cc2ccccc21 [CARBAMAZEPINE] | 6.4 |  | 11.8 |  |  | inhibition in vivo at 50 mg/kg (Mus musculus [7]): 0%; inhibition in vivo at 50 mg/kg (Mus musculus [8]): 100%; inhibition in vivo at 50 mg/kg (Mus musculus [9]): 80%; ED50 (Mus musculus [10]): 27.3 mg/kg; Ratio TD50/ED50 (Mus musculus [11]): 12; TD50 at 1 min [12]: 329 mg/kg
Clc1cccc(Cn2cnc3c2ncn2cnnc32)c1 |  | inactive |  |  | inactive | 
CCCCCCCCCCn1cnc2c(Sc3ncn[nH]3)ncnc21 |  | inactive |  |  | inactive | 
Clc1cccc(Cn2cnc3c(-n4cncn4)ncnc32)c1 | 7.5 | inactive | 65.4 | 488 | Active | 
Cc1cn(-c2ncnc3c2ncn3Cc2ccccc2F)cn1 |  | inactive |  |  | inactive | 
CCCCCCCCn1cnc2c(-n3cncn3)ncnc21 | 7.4 | Active | 33.2 | 247 | Active | 
Fc1ccc(Cn2cnc3c(-n4cncn4)ncnc32)cc1 |  | inactive |  |  | inactive | 
CCCCCCCCn1cnc2c1ncn1cnnc21 |  | inactive |  |  | Active | 
CCCCCCCCCCn1cnc2c1ncn1cnnc21 |  | inactive |  |  | inactive | 
CCCCCCCCCCn1cnc2c(-n3cnc(C)c3)ncnc21 | 2.9 | inactive | 67.5 | 196 | Active | 
CCCCCCn1cnc2c1ncn1cnnc21 | 2 | inactive | 51.2 | 102 | Active | 
